pEC50: −log10 of the molar value.
Experiments:
HT-1080 = assay: Antiproliferative activity against human HT1080 cells by MTT assay; format: functional; details: read-out: ED50 (the source's name)
Method in brief: (§1)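 Cells grown in medium with 10% fetal calf serum, 0.1% sodium bicarbonate and 2 mM glutamine. Viability with and without agents measured by MTT assay. 5-Fluorouracil served as positive control. Activity expressed as ED50 in µM.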

[1] = Antiproliferative activity against mouse Colon 26-L5 cells by MTT assay; format: functional; details: read-out: ED50 (the source's name); method in brief: as §1

| Structure (SMILES) | pEC50 (HT-1080) | pEC50 [1] |
| --- | --- | --- |
| Oc1ccc(CC[C@H]2CC=C[C@@H](c3ccc(O)cc3)O2)cc1 | 4.10 | < 4.00 |
| Oc1ccc(CC[C@H]2CC=C[C@H](c3ccc(O)cc3)O2)cc1 | 4.34 | 4.15 |
| Oc1ccc(CC[C@H]2C[C@H](O)[C@H](O)[C@@H](c3ccc(O)cc3)O2)cc1 | < 4.00 | 4.35 |
| Oc1ccc(CC[C@H]2CC(O)C(O)[C@@H](c3ccc(O)cc3)O2)cc1 (mixture of isomers) | 4.08 | 4.31 |
| Oc1ccc(/C=C/[C@H](C[C@@H](O)CCc2ccc(O)cc2)[C@@H]2[C@@H](c3ccc(O)cc3)O[C@@H](CCc3ccc(O)cc3)C[C@@H]2O)cc1 [BLEPHAROCALYXIN C] | 4.27 | 4.53 |
| Oc1ccc(/C=C/[C@@H]2C[C@H](CCc3ccc(O)cc3)O[C@@H]3C[C@H](CCc4ccc(O)cc4)O[C@H](c4ccc(O)cc4)[C@@H]23)cc1 [BLEPHAROCALYXIN D] | 4.59 | 5.44 |
| COc1cc(O)c([C@@H]2C[C@H](CCc3ccc(O)cc3)O[C@H](c3ccc(O)cc3)[C@H]2[C@H](/C=C/C[C@@H](O)CCc2ccc(O)cc2)c2ccc(O)cc2)c(O)c1C(=O)/C=C/c1ccc(O)cc1 [BLEPHAROCALYXIN E] | 5.04 | 4.49 |
| O=c1[nH]cc(F)c(=O)[nH]1 [FLUOROURACIL] | 5.10 | 6.28 |

From ChEMBL document CHEMBL1150815, “Blepharocalyxins C--E, three new dimeric diarylheptanoids, and related compounds from the seeds of Alpinia blepharocalyx” (2001)
